IDE act: activators of human insulin-degrading enzyme in cells | P14735 | HEK cells, FAbeta-B cleavage, fluorescence polarization; 0% vehicle, 100% cell-free pure enzyme wells | activation, % at 5.96 µM | 340,000 tested, 0.073% active | AID 493087;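 active = activation above the mean of all tested compounds plus 3 SD, set per screening campaign, cut at about 17% in these data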
TPT1 inh: inhibitors of Candida albicans tRNA 2'-phosphotransferase TPT1; inhibition, % at 5 µM; 300,000 tested, 0.81% active; recombinant caTPT1, FP RNA substrate dephosphorylation;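 active = inhibition above the mean of all tested compounds plus 3 SD, set per screening campaign, cut at about 24% in these data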
IDE inh: cellular human IDE inhibition. HEK cells, FAbetaB cleavage, fluorescence polarization. inhibition, % at 5.59 µM. 320,000 tested, 0.41% active;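 active = percent inhibition above the average of all tested compounds plus 3 SD, set per screening campaign, cut at about 16% in these data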;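 note: IDE supplied by intact live HEK cells; FP after avidin binding of uncleaved biotin substrate so inhibition keeps polarization high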
CSN deneddyl inh: inhibitors of human CSN-mediated cullin deneddylation | inhibition, % at 12.5 µM | Purified CSN, SCF-Nedd8-OG deneddylation, fluorescence polarization | Q92905 | 360,000 tested, 0.38% active | AID 651999;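 active = pattern-corrected inhibition above about 35%, with an unprinted fluorescence ratio check between 0.5 and 1.5, limit read from the data, passing the limit was not always enough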
Target sequence (Q92905 whole entry, looked up, one chain of several): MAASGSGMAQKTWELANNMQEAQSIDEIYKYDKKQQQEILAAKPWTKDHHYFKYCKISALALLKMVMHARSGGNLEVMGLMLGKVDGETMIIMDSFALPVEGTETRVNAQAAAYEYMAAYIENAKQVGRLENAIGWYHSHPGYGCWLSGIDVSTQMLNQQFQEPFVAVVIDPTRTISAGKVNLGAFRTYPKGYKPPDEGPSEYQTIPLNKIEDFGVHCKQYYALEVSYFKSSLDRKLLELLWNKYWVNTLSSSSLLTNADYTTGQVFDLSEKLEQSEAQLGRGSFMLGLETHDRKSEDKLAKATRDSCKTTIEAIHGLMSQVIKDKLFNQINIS
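test system = HEK293T-derived human Csn5 enzyme | amount = 0.24 nM Csn5 enzyme, final concentration | medium = Tris/NaCl/DTT buffer, pH 7.5 | schedule = 90 min reaction at room temperature | signal = FP | evaluation = inhibition of Csn5 cleavage, % | compound dosing = single dose of 12.5 µM compound with 0.25% DMSO | probe or stimulus = 10 nM SCFSkp2-Nedd8OG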
HNF4A DNA FP: change in binding of human HNF4 alpha to DNA; activity change, % at 10 µM; HNF4a-FITC DNA binding, fluorescence polarization, 1 h; 360,000 tested, 0.3% active; AID 1224865; P41235; in the data active = activity change above about 30%, passing the limit was not always enough
TPT1 inh confirm: TPT1 (C. albicans) inhibition, confirmation | shares compounds with TPT1 inh | recombinant caTPT1, fluorescence polarization, RNase T1 coupled | inhibition, % at 5 µM | 2,400 tested, 74% active | AID 2149;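 active = inhibition above the primary screen limit, the mean inhibition of all tested compounds plus 3 SD, cut at about 25% in these data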
RNase T1 counter: RNase T1 inhibition in TPT1 counter-screen; RNase T1 cleavage, fluorescence polarization, 1536-well; 2,400 tested, 83% active; inhibition, % at 5 µM; shares compounds with TPT1 inh;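 active = inhibition above the solvent-only control well mean plus 3 SD, limit set per screening run, cut at about 23% in these data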;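 note: inhibitors block cleavage so intact labeled substrate keeps polarization high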
Target sequence (P00651 whole entry, looked up): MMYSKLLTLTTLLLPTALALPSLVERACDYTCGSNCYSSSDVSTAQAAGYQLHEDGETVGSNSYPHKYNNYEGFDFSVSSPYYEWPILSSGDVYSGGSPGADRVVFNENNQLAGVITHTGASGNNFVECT
IDE inh confirm: cellular human IDE inhibition, confirmation; shares compounds with IDE inh; HEK cells, FAbetaB cleavage, fluorescence polarization; inhibition, % at 5.59 µM; 1,200 tested, 51% active;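 active = mean inhibition across triplicate wells above the cutoff set by the earlier primary insulin-degrading enzyme screen, cut at about 16% in these data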
HEK293 tox: kills HEK cells in IDE inhibitor counter-screen. shares compounds with IDE inh. HEK293 cytotoxicity, ATP luminescence. inhibition, % at 5.59 µM. 1,200 tested, 28% active; in the data active = inhibition above about 22%
CSN deneddyl val: validation of inhibitors of human CSN-mediated cullin deneddylation. shares compounds with CSN deneddyl inh. Csn5 deneddylation of SCF-Nedd8OG, fluorescence polarization, 90 min. inhibition, % at 16.6 µM. 540 tested, 62% active; in the data active = inhibition above about 50%
MMP2 cntr CSN: blocks human MMP-2 in a CSN deneddylation counter-screen; shares compounds with CSN deneddyl inh; recombinant MMP-2, FRET substrate fluorescence, 60 min; inhibition, % at 16.6 µM; 540 tested, 33% active; AID 720655;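 active = corrected plate-normalized z-score of 5 or more, or -5 or less, or inhibition of 15% or more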
Thrombin cntr: thrombin (bovine) inhibition, counter-screen for CSN hits | shares compounds with CSN deneddyl inh | bovine thrombin cleavage of Ub4-pepOG, fluorescence polarization | inhibition, % at 16.6 µM | 540 tested, 49% active | AID 720656;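 active = inhibition at or above a set limit, with a fluorescence interference ratio between 0.5 and a set maximum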
Each line names hits and unclear results; the compound was inactive in the other large screens (follow-up assays come after a bar, where shown). Sampled rows, rich in hits. Any-hit rate of the full collection: about 1.4%.

O[C@@H]1CCCN2CCc3c([nH]c4ccccc34)[C@H]12	TPT1 inh 30.3 | TPT1 inh confirm inactive | RNase T1 counter 23.1
O=C(COC(=O)c1cc(Br)cc(Br)c1O)NC12CC3CC(CC(C3)C1)C2	none (no result: IDE act, TPT1 inh, IDE inh)
COc1ccc(-n2c(/C=C/c3ccc(O)c(O)c3)nc3ccccc3c2=O)cc1	TPT1 inh 35.9, IDE inh 114.9 | TPT1 inh confirm 58.2 | RNase T1 counter 61.5 | IDE inh confirm 115.7 | HEK293 tox 22.7
O=c1c2ccccc2nc(/C=C/c2ccc3c(c2)OCO3)n1-c1ccccc1	none
Cc1cc(C=C2C(=O)N(C)C(=S)N(C)C2=O)c(C)n1C1CCCCC1	TPT1 inh 24.5, CSN deneddyl inh 49.1 | TPT1 inh confirm 27.6 | RNase T1 counter 39.1 | CSN deneddyl val 112.5 | MMP2 cntr CSN inactive | Thrombin cntr inactive
Cc1ccc(C(O)(C(=O)OC(C)C)C(O)c2ccc(F)cc2)cc1 (configuration not stated)	none (no result: IDE act, TPT1 inh, IDE inh)
Cc1cc(C)nc(NS(=O)(=O)c2ccc(N=Cc3c(O)n(C)c(=O)n(C)c3=O)cc2)n1	none (no result: IDE act)
CC(C)(C)c1ccc(O)c(N=Cc2c(O)ccc3ccccc23)c1	TPT1 inh 134.9, CSN deneddyl inh 56.5 | TPT1 inh confirm 137.8 | RNase T1 counter 131.2 | CSN deneddyl val 66.6 | MMP2 cntr CSN inactive | Thrombin cntr 60.8
Cc1cc(N2CCOCC2)ccc1/C=C1\C(=O)NC(=O)N(c2ccccc2)C1=O	none
Cc1ccc(OCCn2cccc2/C=C2/C(=O)NC(=O)N(Cc3ccco3)C2=O)cc1	TPT1 inh 25.4 | TPT1 inh confirm 40.5 | RNase T1 counter 27.4
CC1(C)OC(c2ccccc2)=C/C(=C/C=C2C(=O)NC(=O)NC2=O)O1	TPT1 inh 113.5, IDE inh 49.8, CSN deneddyl inh 96.0 | TPT1 inh confirm 106.7 | RNase T1 counter 106.2 | IDE inh confirm 55.2 | HEK293 tox inactive | CSN deneddyl val 195.4 | MMP2 cntr CSN inactive | Thrombin cntr inactive
Cc1cccc(N2C(=O)NC(=O)/C(=C\C=C\c3ccco3)C2=O)c1	TPT1 inh 24.6, CSN deneddyl inh 50.5 | TPT1 inh confirm 30.5 | RNase T1 counter 47.8 | CSN deneddyl val 83.6 | MMP2 cntr CSN inactive | Thrombin cntr inactive
CN1/C(=C\C=C2C(=O)NC(=O)NC2=O)C(C)(C)c2ccccc21	TPT1 inh active, IDE inh 57.2 | TPT1 inh confirm 183.7 | RNase T1 counter 167.7 | IDE inh confirm 69.7 | HEK293 tox inactive
CCC(c1nnnn1-c1ccc2c(c1)OCCO2)N1CCC2(CC1)C(=O)NCN2c1ccccc1 (configuration not stated)	none (no result: IDE act, TPT1 inh, IDE inh)
O=C1NC(=O)N(c2cccc(F)c2)C(=O)/C1=C/c1ccc(N2CCOCC2)cc1	none
COc1ccc(CN2Cc3cc(N4CCCCC4)ccc3-n3nncc3C2)cc1	none (no result: IDE act, TPT1 inh, IDE inh)
C/C(=N\N1CCCCC1c1cccnc1)c1c(O)n(C2CCCCC2)c(=S)[nH]c1=O (configuration not stated)	TPT1 inh 82.3, IDE inh 28.9, HNF4A DNA FP 61.1 | TPT1 inh confirm 123.4 | RNase T1 counter 132.8 | IDE inh confirm inactive | HEK293 tox inactive
COc1ccc(-n2nnnc2C(c2cccs2)N2CCC3(CC2)C(=O)NCN3c2ccccc2)cc1 (configuration not stated)	none (no result: IDE act, TPT1 inh, IDE inh)
CC(C)(C)C(=O)N1Cc2cc(-c3ccccc3)ccc2-n2nncc2C1	none (no result: IDE act, TPT1 inh, IDE inh)
COc1ccc(OC(=O)N(C)C[C@H]2OCc3cnnn3CCCC(=O)N([C@H](C)CO)C[C@H]2C)cc1	none (no result: IDE act, TPT1 inh, IDE inh)
Cn1cccc1/C=C1\C(=O)NC(=O)N(Cc2ccco2)C1=O	none (no result: TPT1 inh, IDE inh)
Cc1ccc(N2C(=O)NC(=O)/C(=C\C=C\c3ccco3)C2=O)cc1C	TPT1 inh 37.7, CSN deneddyl inh 68.9 | TPT1 inh confirm 51.3 | RNase T1 counter 69.6 | CSN deneddyl val 68.1 | MMP2 cntr CSN inactive | Thrombin cntr inactive
NC1CC2CCCCC2CC1(O)c1ccccc1 (configuration not stated)	none (no result: IDE act, TPT1 inh, IDE inh)
O=C1NC(=O)N(c2ccc3c(c2)OCO3)C(=O)/C1=C/c1cccs1	none
Oc1ccc2c3c1O[C@H]1c4[nH]c5ccccc5c4C[C@@]4(O)[C@@H](C2)N(CC2CC2)CC[C@]314	none
Cc1ccc(/C=C2\C(=O)NC(=S)N(c3cccc(F)c3)C2=O)o1	TPT1 inh 40.8, CSN deneddyl inh 44.7 | TPT1 inh confirm 45.8 | RNase T1 counter 57.1 | CSN deneddyl val 64.8 | MMP2 cntr CSN 35.0 | Thrombin cntr 54.4
Cc1ccnc(NS(=O)(=O)c2ccc(N=Cc3c(O)n(C)c(=O)n(C)c3=O)cc2)n1	TPT1 inh 85.1 | TPT1 inh confirm 62.4 | RNase T1 counter 77.2
CCN(CC)c1ccc(/C=N/c2sc3c(c2C#N)C2CCN3CC2)c(O)c1	TPT1 inh 161.0, IDE inh 19.7 | TPT1 inh confirm 145.8 | RNase T1 counter 133.0 | IDE inh confirm 122.6 | HEK293 tox 54.7
Nc1c([N+](=O)[O-])cc(F)c(N2CCNCC2)c1Br	TPT1 inh 26.7 | TPT1 inh confirm inactive | RNase T1 counter inactive
CN1CCN(c2c(F)cc([N+](=O)[O-])c(N)c2Br)CC1	none
C=CCN1C(=O)/C(=C/c2ccc(Br)s2)C(=O)NC1=S	TPT1 inh 27.6, CSN deneddyl inh 37.3 | TPT1 inh confirm inactive | RNase T1 counter 23.7 | CSN deneddyl val 81.0 | MMP2 cntr CSN inactive | Thrombin cntr inactive
O=C1NC(=O)N(c2ccc3c(c2)OCO3)C(=O)/C1=C/c1ccc(N2CCCC2)o1	TPT1 inh 128.1, IDE inh 19.1, CSN deneddyl inh 41.9 | TPT1 inh confirm 142.5 | RNase T1 counter 140.2 | IDE inh confirm 29.3 | HEK293 tox inactive | CSN deneddyl val 123.9 | MMP2 cntr CSN inactive | Thrombin cntr 83.0

Screens as filed in PubChem BioAssay.
